Assay results taken from ChEMBL document CHEMBL1128737, “Inhibition of herpes simplex virus type 1 helicase-primase by (dichloroanilino)purines and -pyrimidines” (J Med Chem, 1995).

Legend:
[1] = target: DNA replication helicase (Human herpesvirus 1, UniProt P10189); experiment: Inhibition against DNA-Dependent GTPase activity of two-subunit recombinant HSV-1 helicase-primase
[2] = tested on: HeLa; experiment: Inhibition of [3H]thymidine incorporation into the DNA of uninfected HeLa cells; assay type: functional, cell-based; conditions: Homo sapiens
In short: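 Uninfected HeLa cells (3 × 10^6/well) in DMEM/10% FCS grown 24 h, then given serial compound dilutions or DMSO in duplicate for a further 24 h at 37 °C. [3H]thymidine (1 μCi/mL) added for 3 h, followed by NaOH lysis, 5% TCA precipitation, filter collection and scintillation counting.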

[3] = target: T1, DNA helicase/primase complex protein (Herpes simplex virus (type 1 / strain 17), UniProt P10236); experiment: (§1) Inhibition against Primase by coupled primase-DNA polymerase-I assay with the two subunit recombinant HSV-1 helicase primase; assay type: functional, Human alphaherpesvirus 1
T1 sequence (P10236 whole entry): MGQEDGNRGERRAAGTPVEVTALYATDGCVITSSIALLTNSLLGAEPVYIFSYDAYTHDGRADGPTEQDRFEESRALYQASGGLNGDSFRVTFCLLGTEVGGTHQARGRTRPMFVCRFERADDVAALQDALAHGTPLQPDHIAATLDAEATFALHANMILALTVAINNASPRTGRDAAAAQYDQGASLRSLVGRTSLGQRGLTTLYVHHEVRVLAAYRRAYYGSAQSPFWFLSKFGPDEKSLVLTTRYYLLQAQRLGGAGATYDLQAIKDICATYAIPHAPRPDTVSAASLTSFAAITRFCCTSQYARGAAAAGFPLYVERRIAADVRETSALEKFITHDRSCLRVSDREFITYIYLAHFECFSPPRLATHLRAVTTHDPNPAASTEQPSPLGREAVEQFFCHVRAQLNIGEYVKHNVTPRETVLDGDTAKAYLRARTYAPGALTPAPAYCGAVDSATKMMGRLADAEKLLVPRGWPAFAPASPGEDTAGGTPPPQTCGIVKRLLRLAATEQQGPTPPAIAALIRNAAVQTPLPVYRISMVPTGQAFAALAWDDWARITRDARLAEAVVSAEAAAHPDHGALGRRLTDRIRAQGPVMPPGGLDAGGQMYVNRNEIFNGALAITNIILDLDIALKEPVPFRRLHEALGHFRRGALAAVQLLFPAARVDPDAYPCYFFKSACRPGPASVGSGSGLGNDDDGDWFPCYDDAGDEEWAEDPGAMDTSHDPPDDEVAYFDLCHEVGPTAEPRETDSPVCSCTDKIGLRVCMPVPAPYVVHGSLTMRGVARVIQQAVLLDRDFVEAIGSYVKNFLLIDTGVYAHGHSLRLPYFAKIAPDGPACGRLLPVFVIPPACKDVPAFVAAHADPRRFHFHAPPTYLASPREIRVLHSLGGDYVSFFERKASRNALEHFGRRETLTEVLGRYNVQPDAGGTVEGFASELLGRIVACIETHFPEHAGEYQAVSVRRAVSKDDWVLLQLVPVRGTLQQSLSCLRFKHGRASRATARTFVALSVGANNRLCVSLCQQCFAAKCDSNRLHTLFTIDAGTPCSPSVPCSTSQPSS
In short: (§2)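 Two-subunit baculovirus enzyme (1 unit) coupled to 1 unit E. coli Klenow. Buffer: 50 mM Tris·HCl pH 8.7, 3.5 mM MgCl2, 10% glycerol, 100 μg/mL BSA. Inhibitors in DMSO at 0.5% final, screened at 200 μg/mL. Run 60 min at 34 °C; EDTA quench; polymer isolated on G50 and counted. Duplicates.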

[4] = target: T2, DNA helicase/primase complex protein (Herpes simplex virus (type 1 / strain 17)) (UniProt P10236); experiment: Inhibition against DNA-Dependent ATPase activity of HSV-1 helicase-primase in HSV-1-infected CV-1 cells; assay type: cell-based; set-up: concentration or dose not given beside the values; conditions: concentration not given here
T2 sequence (whole entry): T1 sequence (P10236 whole entry)
In short: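 Three-subunit helicase-primase purified from HSV1-infected CV-1 cells, 15 units. DNA-dependent NTPase run with 1 mM ATP and 2 μg activated DNA, compounds in 5% DMSO, 20 min at 34 °C. Orthophosphate read with acidic molybdate-malachite green at 650 nm. Done in duplicate, averaged over at least two independent experiments.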

[5] = target: T2, DNA helicase/primase complex protein (Herpes simplex virus (type 1 / strain 17)); experiment: (§3) Inhibition against the primase activity of HSV-1 helicase-primase at a concentration 200 micro/mL; assay type: functional; conditions: Human alphaherpesvirus 1
[6] = tested on: HeLa; experiment: Inhibition of HSV-1 DNA synthesis in virus-infected HeLa cells; assay type: functional, cell-based; conditions: Homo sapiens
In short: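 HeLa cells (2 × 10^4/well) grown 24 h at 37 °C, infected with HSV1 KOS, adsorbed 90 min. Serial compound dilutions in DMEM/2% FCS added to duplicate wells for 24 h.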

[7] = target: T2, DNA helicase/primase complex protein (Herpes simplex virus (type 1 / strain 17)); experiment: as §3; conditions: Human alphaherpesvirus 1
[8] = target: T1, DNA helicase/primase complex protein; experiment: as §1; set-up: species or system Human alphaherpesvirus 1
In short: as §2

Chain of DNA replication helicase (P10189 whole entry, looked up): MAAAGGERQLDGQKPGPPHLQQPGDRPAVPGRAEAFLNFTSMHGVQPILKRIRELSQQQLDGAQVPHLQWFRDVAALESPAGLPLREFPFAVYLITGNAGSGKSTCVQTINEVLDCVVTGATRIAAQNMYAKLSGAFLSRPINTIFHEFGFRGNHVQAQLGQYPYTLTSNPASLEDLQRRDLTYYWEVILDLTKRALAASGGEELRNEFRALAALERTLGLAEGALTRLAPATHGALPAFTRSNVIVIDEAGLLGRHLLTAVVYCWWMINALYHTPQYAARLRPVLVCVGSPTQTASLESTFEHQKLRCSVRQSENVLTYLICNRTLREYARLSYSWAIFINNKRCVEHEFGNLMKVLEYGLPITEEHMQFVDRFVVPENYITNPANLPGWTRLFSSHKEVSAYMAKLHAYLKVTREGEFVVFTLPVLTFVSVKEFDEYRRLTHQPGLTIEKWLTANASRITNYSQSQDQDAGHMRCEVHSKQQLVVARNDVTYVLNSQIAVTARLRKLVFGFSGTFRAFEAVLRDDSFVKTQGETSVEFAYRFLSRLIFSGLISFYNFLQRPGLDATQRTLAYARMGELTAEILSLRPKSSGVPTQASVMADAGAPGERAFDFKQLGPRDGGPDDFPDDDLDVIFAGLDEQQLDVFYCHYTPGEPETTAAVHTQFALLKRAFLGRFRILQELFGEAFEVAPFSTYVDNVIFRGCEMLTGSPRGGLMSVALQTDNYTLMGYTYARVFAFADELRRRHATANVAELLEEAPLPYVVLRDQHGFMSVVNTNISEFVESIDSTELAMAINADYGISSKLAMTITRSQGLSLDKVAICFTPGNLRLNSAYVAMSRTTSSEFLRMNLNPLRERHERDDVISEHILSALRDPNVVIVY

SMILES	IC50 [2]	inhibition [4]	IC50 [6]	further results
Oc1[nH]c(Nc2ccc(Cl)c(Cl)c2)nc2ncnc1-2	250 µM	98%	> 200 µM	IC50 [1]: 880 µM; IC50 [3]: 59 µM; inhibition [5]: 89%
Nc1nc2c(ncn2COCCO)c(=O)[nH]1 [ACYCLOVIR]	> 200 µM		1.9 µM	
Nc1nc(O)cc(Nc2cc(Cl)cc(Cl)c2)n1				inhibition [7]: 34%
O=c1[nH]c(Nc2cccc(C(F)(F)F)c2)nc2[nH]cnc12		13%		
Oc1[nH]c(Nc2ccccc2)nc2ncnc1-2		0%		
Oc1[nH]c(Nc2cccc(Cl)c2)nc2ncnc1-2		60%		
Nc1nc(Nc2cc(Cl)cc(Cl)c2)nc2nc[nH]c12				IC50 [1]: 920 µM
O=c1[nH]c(Nc2cc(Cl)cc(Cl)c2)nc2c1ncn2COC(CO)CO	22.9 µM		91 µM	
Cc1ccc(Nc2nc(O)c3[nH]cnc3n2)cc1		0%		
Oc1[nH]c(Nc2cc(Cl)cc(Cl)c2)nc2ncnc1-2	> 200 µM	70%	> 200 µM	inhibition [5]: 94%
Oc1[nH]c(Nc2ccc(F)cc2)nc2ncnc1-2		5%		
O=c1[nH]c(Nc2cc(Cl)cc(Cl)c2)nc2c1ncn2COCCO	23.4 µM		14.4 µM	
O=c1[nH]c(Nc2cc(Cl)cc(Cl)c2)nc2c1ncn2[C@H]1C[C@H](O)[C@@H](CO)O1	32 µM		190 µM	
Oc1[nH]c(Nc2ccc(F)c(Cl)c2)nc2ncnc1-2		96%		
CCc1cccc(Nc2nc(O)c3[nH]cnc3n2)c1		42%		
Nc1nc(O)cc(Nc2ccc(Cl)c(Cl)c2)n1				inhibition [7]: 44%; IC50 [1]: 850 µM
Nc1[nH]c(Nc2ccc(Cl)c(Cl)c2)nc2ncnc1-2	15 µM		75 µM	inhibition [7]: 94%; IC50 [1]: 850 µM

SMILES	IC50 [2]	inhibition [4]	IC50 [6]	further results
Nc1nc(Nc2cc(Cl)cc(Cl)c2)nc2c1ncn2COC(CO)CO	5.5 µM		61.6 µM	
Nc1nc(Nc2cc(Cl)cc(Cl)c2)nc2c1ncn2[C@H]1C[C@H](O)[C@@H](CO)O1	0.4 µM		49 µM	
Nc1nc(Cl)cc(Nc2ccc(Cl)c(Cl)c2)n1	25 µM		62 µM	inhibition [7]: 98%; IC50 [8]: 8.7 µM
OC[C@H]1O[C@@H](n2cnc3c(Cl)nc(Nc4cc(Cl)cc(Cl)c4)nc32)C[C@@H]1O	2.7 µM		23 µM	
Oc1ccc(Nc2nc(O)c3[nH]cnc3n2)cc1		17%		
OCCOCn1cnc2c(Cl)nc(Nc3cc(Cl)cc(Cl)c3)nc21	7.4 µM		5 µM	
O=c1[nH]c(Nc2cc(Cl)cc(Cl)c2)nc2nc[nH]c12				IC50 [1]: 910 µM
Oc1[nH]c(Nc2ccc(Br)cc2)nc2ncnc1-2		40%		
Oc1cc(Nc2ccc(Cl)c(Cl)c2)nc(O)n1				inhibition [7]: 30%; IC50 [1]: > 2000 µM
Oc1[nH]c(Nc2ccc3c(c2)CCC3)nc2ncnc1-2		0%		
Nc1nc(Nc2cc(Cl)cc(Cl)c2)cc(=O)[nH]1				IC50 [1]: 770 µM
Nc1nc(Cl)cc(Nc2cc(Cl)cc(Cl)c2)n1	23 µM		45 µM	inhibition [7]: 92%
Nc1[nH]c(Nc2cc(Cl)cc(Cl)c2)nc2ncnc1-2	21 µM		69 µM	inhibition [7]: 93%
Oc1[nH]c(Nc2ccc(F)c(F)c2)nc2ncnc1-2		73%		
Nc1nc(Nc2cc(Cl)cc(Cl)c2)nc2c1ncn2COCCO	2.5 µM		12.9 µM	
Oc1cc(Nc2cc(Cl)cc(Cl)c2)nc(O)n1				inhibition [7]: 46%; IC50 [1]: > 2000 µM
